Read-outs that look alike come from different tables or passages of the source. Ends that are not written are not given here. λN = λN tag that binds BoxB hairpins, for tethering; HA = not defined here
Legend:
[1] = biological target: Dm CN9BD–CAF40 complex (Drosophila melanogaster) (UniProt Q7JVP2); experiment: ITC
F-Luc-5BoxB mRNA = experiment: Tethering assay in S2 cells, F-Luc-5BoxB reporter; assay type: cell-based, Drosophila melanogaster; settings: for repression/degradation activity in tethering: λN-HA-tagged, S2 cells, harvested 3 days after transfection
[2] = biological target: T1, Hs NOT1 CN9BD–CAF40 complex (human, UniProt A5YKK6;Q92600); experiment: pull-down
T1 sequence (Q92600 19-285, one chain of several): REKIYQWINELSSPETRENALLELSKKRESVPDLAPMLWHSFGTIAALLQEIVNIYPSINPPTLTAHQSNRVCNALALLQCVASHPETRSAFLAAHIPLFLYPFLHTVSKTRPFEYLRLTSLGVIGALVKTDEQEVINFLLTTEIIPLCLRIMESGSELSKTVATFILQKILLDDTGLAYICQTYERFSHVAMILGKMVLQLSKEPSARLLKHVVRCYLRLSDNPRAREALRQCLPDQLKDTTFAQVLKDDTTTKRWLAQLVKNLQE

F-Luc-5BoxB-A95C7-HhR = experiment: Tethering assay in S2 cells, F-Luc-5BoxB-A95C7-HhR reporter; assay type: cell-based, Drosophila melanogaster
[3] = biological target: GST-tagged Hs CAF40 (ARM domain) (human, UniProt Q92600); experiment: pull-down
Sequence of GST-tagged Hs CAF40 (ARM domain) (Q92600 19-285): as the sequence (Q92600 19-285, one chain of several) above

[4] = biological target: T2, Hs CAF40 (ARM domain, residues R19–E285) (human, UniProt Q92600 19-285); experiment: crystal structure
T2 sequence (Q92600 19-285): as the sequence (Q92600 19-285, one chain of several) above

[5] = biological target: T1, Hs NOT1 CN9BD–CAF40 complex; experiment: crystal structure
[6] = system: Dm NOT1-CN9BD–CAF40 complex; experiment: In vitro MBP pull-down, Dm CN9BD–CAF40; assay type: binding, Drosophila melanogaster; settings: MBP-tagged proteins, amylose resin, 50 mM HEPES pH 7.5, 200 mM NaCl, 2 mM DTT, 1 h; SDS-PAGE, Coomassie
In short: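 Proteins were expressed in E. coli BL21 (DE3) Star overnight at 20°C. Tethered-protein constructs carried an N-terminal MBP tag and were purified by amylose resin, anion exchange and gel filtration. MBP (20 µg, negative control) or MBP fusion (40 µg) was incubated 1 h with equimolar purified CCR4–NOT modules plus amylose resin. Beads were washed five times and eluted with 25 mM maltose. Eluates were TCA-precipitated and analysed by SDS-PAGE/Coomassie.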

[7] = biological target: T2, Hs CAF40 (ARM domain, residues R19–E285); experiment: crystal structure; remark: listed apart in the source

Work on “Bam CBM peptide (residues D13–E36) (from UniProt P22745 13-36)” yielded a Kd [1] of 0.183 µM.

“fragment D13–E36 fused to GST: λN-HA-GST-Bam 13–36 ({λN-HA-GST}-DDQQLDHNFKQMEEHLALMVEGNE; reading uncertain; UniProt P22745 13-36, looked up, fragment)” was tested, and the “repression/degradation activity in tethering” value (F-Luc-5BoxB mRNA) was “sufficient to induce the repression and degradation of the F-Luc-5BoxB mRNA to a similar extent as full-length Bam”.

B1: MBP-tagged full-length Bam (natural protein)
chain: MLNARDVCPEGNDDQQLDHNFKQMEEHLALMVEGNENEDPRKATCEYEDTNEDGATCTSGVLSEIQENFGRLRLCDVTAPLLEFHGLDCLQQIQKRSRHFAFDGSPAKKSRSGGVLVTGPKQKQLQKENVWNRKSKGSASADNIEKLPITIEKLHMIGLHGDCLEHNAVLRLMNLFRSLHDHLTADLGFSRQNSMPSDYLFDMPVKSTMPKSLNVRYQLQVLCTKVERFLVQQRRTLEANRHFDFEKYDECDKLLKGFASYLDNFKLLLKPKMRNRNGNSGSNADKFHTQRMERLLIGLRDWIKAAHLSVHVFNWEMDLEHRYSGAMTESHKSLNERAILLSGAELRAAEARGISAEDLFIAQRYKLGGPIYCVLEQHEFLSALIANPETYFPPSVVAICGPQKLGAVSMEQPSASEEEFEETEEVPSSPPRHTGRVPRFRS
B1: binds [2].

B2: Bam-N: Bam N-terminal fragment, residues 1–140 (protein, UniProt P22745 1-140, looked up, fragment)
chain: MLNARDVCPEGNDDQQLDHNFKQMEEHLALMVEGNENEDPRKATCEYEDTNEDGATCTSGVLSEIQENFGRLRLCDVTAPLLEFHGLDCLQQIQKRSRHFAFDGSPAKKSRSGGVLVTGPKQKQLQKENVWNRKSKGSAS
For B2, the “F-Luc-5BoxB mRNA degradation in DCP2-depleted cells” value (F-Luc-5BoxB mRNA; DCP2 knockdown, DCP2 E361Q overexpressed) was “impaired”, the “F-Luc activity in DCP2-depleted cells” value (F-Luc-5BoxB mRNA; DCP2 knockdown, DCP2 E361Q overexpressed, F-Luc activity) was “not restored” and the “F-Luc-5BoxB mRNA degradation after NOT1 depletion” value (F-Luc-5BoxB mRNA; NOT1-depleted S2 cells) was “partially suppressed degradation of F-Luc-5BoxB mRNA”. The “repression/degradation activity in tethering” value (F-Luc-5BoxB mRNA) was “retained the activity of the full-length protein” and the “repression of deadenylation-resistant reporter” value (F-Luc-5BoxB-A95C7-HhR) was “repressed the expression of this reporter in S2 cells”.

DDQQLDHNFKQMEEHLALMVEGNE (domain or fragment) [MBP-tagged Bam CBM]: binds [2]; binds [3].

DDQQLDHNFKQMEEHLALMVEGNE [Bam CBM peptide (residues D13–E36)]: binds [4]; binds [5].

B3: ΔCBM: Bam Δ13–36 (protein)
chain: MLNARDVCPEGNNEDPRKATCEYEDTNEDGATCTSGVLSEIQENFGRLRLCDVTAPLLEFHGLDCLQQIQKRSRHFAFDGSPAKKSRSGGVLVTGPKQKQLQKENVWNRKSKGSASADNIEKLPITIEKLHMIGLHGDCLEHNAVLRLMNLFRSLHDHLTADLGFSRQNSMPSDYLFDMPVKSTMPKSLNVRYQLQVLCTKVERFLVQQRRTLEANRHFDFEKYDECDKLLKGFASYLDNFKLLLKPKMRNRNGNSGSNADKFHTQRMERLLIGLRDWIKAAHLSVHVFNWEMDLEHRYSGAMTESHKSLNERAILLSGAELRAAEARGISAEDLFIAQRYKLGGPIYCVLEQHEFLSALIANPETYFPPSVVAICGPQKLGAVSMEQPSASEEEFEETEEVPSSPPRHTGRVPRFRS
modifications: left off: MBP, N-terminal, kept
With B3 the interaction in pull-down [6] was “abolished the interaction with the Dm CN9BD–CAF40 module in vitro” and the “repression/degradation activity in tethering” value (F-Luc-5BoxB mRNA) was “sufficient to abolish the repressive activity of Bam”.

B4: Hs NOT1 CN9BD (residues V1351–L1588) (domain or fragment)
chain: VPPQPQYSYHDINVYSLAGLAPHITLNPTIPLFQAHPQLKQCVRQAIERAVQELVHPVVDRSIKIAMTTCEQIVRKDFALDSEESRMRIAAHHMMRNLTAGMAMITCREPLLMSISTNLKNSFASALRTASPQQREMMDQAAAQLAQDNCELACCFIQKTAVEKAGPEMDKRLATEFELRKHARQEGRRYCDPVVLTYQAERMPEQIRLKVGGVDPKQLAVYEEFARNVPGFLPTNDL
B4: binds [7].

B5: Bam-C: Bam C-terminal fragment, residues 141–442 (protein, UniProt P22745 141-442, looked up, fragment)
chain: ADNIEKLPITIEKLHMIGLHGDCLEHNAVLRLMNLFRSLHDHLTADLGFSRQNSMPSDYLFDMPVKSTMPKSLNVRYQLQVLCTKVERFLVQQRRTLEANRHFDFEKYDECDKLLKGFASYLDNFKLLLKPKMRNRNGNSGSNADKFHTQRMERLLIGLRDWIKAAHLSVHVFNWEMDLEHRYSGAMTESHKSLNERAILLSGAELRAAEARGISAEDLFIAQRYKLGGPIYCVLEQHEFLSALIANPETYFPPSVVAICGPQKLGAVSMEQPSASEEEFEETEEVPSSPPRHTGRVPRFRS
With B5 the “repression/degradation activity in tethering” value (F-Luc-5BoxB mRNA) was “strongly impaired”.

Reference: article PMC5824357 (RNA, 2018)
